Measurements from ChEMBL document CHEMBL1155062, “Antileishmanial activity screening of 5-nitro-2-heterocyclic benzylidene hydrazides” (Bioorg Med Chem, 2008).
pIC50: −log10 of the molar value. Active and inactive are the calls of the source. No cut-off for these calls is given here.

The compounds below were run on Leishmania donovani (assay: Antileishmanial activity against Leishmania donovani promastigotes after 48 hrs by alamar blue assay).
Type: functional, organism-based
Outline: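 L. donovani promastigotes grown in RPMI 1640 with 10% fetal calf serum at 26 °C. A 3-day-old culture was diluted to 5 × 10⁵ promastigotes/mL. Drug dilutions were made directly in the cell suspension and incubated 48 h at 26 °C.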

SMILES	pIC50	IC90	Activity
COc1cc(C(=O)N/N=C/c2ccc([N+](=O)[O-])s2)ccc1[N+](=O)[O-]	5.70	3.91 µM	–
O=C(N/N=C/c1ccc([N+](=O)[O-])o1)c1cccc(O)c1	4.99	28 µM	–
O=C(N/N=C/c1ccc([N+](=O)[O-])s1)c1ccc(Cl)cc1	5.90	4.84 µM	–
Cc1ccc(C(=O)N/N=C/c2ccc([N+](=O)[O-])s2)cc1O	5.64	4.59 µM	–
COc1ccc(C(=O)N/N=C/c2ccc([N+](=O)[O-])s2)cc1	5.14	26.2 µM	–
N=C(N)c1ccc(OCCCCCOc2ccc(C(=N)N)cc2)cc1 [PENTAMIDINE]	5.97	–	–
O=C(N/N=C/c1ccc([N+](=O)[O-])s1)c1ccc(C(F)(F)F)cc1	6.09	1.89 µM	–
COc1ccc(C(=O)N/N=C/c2ccc([N+](=O)[O-])s2)cc1N	5.33	18.3 µM	–
Cc1ccc(C(=O)N/N=C/c2ccc([N+](=O)[O-])s2)cc1	5.35	7.95 µM	–
COc1cccc(C(=O)N/N=C/c2ccc([N+](=O)[O-])s2)c1	5.07	32.8 µM	–
NS(=O)(=O)c1cc(C(=O)N/N=C/c2ccc([N+](=O)[O-])o2)ccc1Cl	4.42	88.5 µM	–
O=C(N/N=C/c1ccc([N+](=O)[O-])s1)c1cccc([N+](=O)[O-])c1	5.56	14.3 µM	–
COc1ccc(C(=O)N/N=C/c2ccc([N+](=O)[O-])o2)cc1N	4.78	131 µM	–
Nc1ccc(C(=O)N/N=C/c2ccc([N+](=O)[O-])o2)cc1	5.58	14.6 µM	–
COc1cccc(C(=O)N/N=C/c2ccc([N+](=O)[O-])o2)c1	4.98	26.6 µM	–
O=C(N/N=C/c1ccc([N+](=O)[O-])s1)c1ccc(F)c(Cl)c1	5.72	4.67 µM	–
CN(C)c1cccc(C(=O)N/N=C/c2ccc([N+](=O)[O-])s2)c1	–	–	inactive
O=C(N/N=C/c1ccc([N+](=O)[O-])o1)c1ccc(C(F)(F)F)cc1	5.05	24.4 µM	–
O=C(N/N=C/c1ccc([N+](=O)[O-])o1)c1ccccc1	4.95	29.7 µM	–
O=C(N/N=C/c1ccc([N+](=O)[O-])o1)c1cccc(Cl)c1	5.11	24.2 µM	–
CN(C)c1ccc(C(=O)N/N=C/c2ccc([N+](=O)[O-])s2)cc1	–	–	inactive
O=C(N/N=C/c1ccc([N+](=O)[O-])o1)c1ccc(O)cc1 [NIFUROXAZIDE]	5.62	17.8 µM	–
Cc1ccc(C(=O)N/N=C/c2ccc([N+](=O)[O-])s2)cc1N	5.65	4.7 µM	–
Cc1cccc(C(=O)N/N=C/c2ccc([N+](=O)[O-])o2)c1	4.70	> 36.6 µM	–
O=C(N/N=C/c1ccc([N+](=O)[O-])s1)c1ccc(Cl)c(Cl)c1	6.39	0.87 µM	–
O=C(N/N=C/c1ccc([N+](=O)[O-])o1)c1ccc([N+](=O)[O-])cc1	5.18	22.4 µM	–
O=C(N/N=C/c1ccc([N+](=O)[O-])s1)c1ccc(O)cc1	6.05	4.46 µM	–

SMILES	pIC50	IC90	Activity
NS(=O)(=O)c1cc(C(=O)N/N=C/c2ccc([N+](=O)[O-])s2)ccc1Cl	5.09	17.2 µM	–
O=C(N/N=C/c1ccc([N+](=O)[O-])s1)c1ccc(F)c(F)c1	5.67	4.92 µM	–
O=C(N/N=C/c1ccc([N+](=O)[O-])o1)c1ccc(F)c(F)c1	5.02	25.5 µM	–
Cc1cccc(C(=O)N/N=C/c2ccc([N+](=O)[O-])s2)c1	5.32	19 µM	–
COc1cc(C(=O)N/N=C/c2ccc([N+](=O)[O-])o2)ccc1C	5.05	52.8 µM	–
Nc1cc(C(=O)N/N=C/c2ccc([N+](=O)[O-])o2)ccc1O	4.57	97.5 µM	–
O=C(N/N=C/c1ccc([N+](=O)[O-])o1)c1ccc(Cl)c([N+](=O)[O-])c1	–	–	inactive
COc1ccc(C(=O)N/N=C/c2ccc([N+](=O)[O-])o2)cc1	5.05	25.9 µM	–
Cc1ccc(C(=O)N/N=C/c2ccc([N+](=O)[O-])o2)cc1N	6.21	2.88 µM	–
O=C(N/N=C/c1ccc([N+](=O)[O-])o1)c1cccc([N+](=O)[O-])c1	5.01	26 µM	–
O=C(N/N=C/c1ccc([N+](=O)[O-])o1)c1ccc(Cl)cc1	5.11	23.8 µM	–
O=C(N/N=C/c1ccc([N+](=O)[O-])s1)c1cccc(O)c1	5.56	7.55 µM	–
O=C(N/N=C/c1ccc([N+](=O)[O-])o1)c1ccc([N+](=O)[O-])c(O)c1	5.00	48.9 µM	–
COc1cc(C(=O)N/N=C/c2ccc([N+](=O)[O-])o2)ccc1[N+](=O)[O-]	5.13	20.2 µM	–
O=C(N/N=C/c1ccc([N+](=O)[O-])s1)c1ccc([N+](=O)[O-])cc1	5.55	5.31 µM	–
O=C(N/N=C/c1ccc([N+](=O)[O-])o1)c1ccc(Cl)c(Cl)c1	5.77	26.9 µM	–
O=C(N/N=C/c1ccc([N+](=O)[O-])o1)c1cccc(C(F)(F)F)c1	4.98	24.1 µM	–
O=C(N/N=C/c1ccc([N+](=O)[O-])o1)c1ccc(F)c(Cl)c1	5.19	19.2 µM	–
Cc1ccc(C(=O)N/N=C/c2ccc([N+](=O)[O-])o2)cc1	4.96	28.6 µM	–
O=C(N/N=C/c1ccc([N+](=O)[O-])s1)c1ccc([N+](=O)[O-])c(O)c1	5.26	18.4 µM	–
COc1cc(C(=O)N/N=C/c2ccc([N+](=O)[O-])s2)ccc1C	5.66	4.39 µM	–
CN(C)c1ccc(C(=O)N/N=C/c2ccc([N+](=O)[O-])o2)cc1	–	–	inactive
Nc1ccc(C(=O)N/N=C/c2ccc([N+](=O)[O-])s2)cc1	5.65	> 34.5 µM	–
O=C(N/N=C/c1ccc([N+](=O)[O-])s1)c1cccc(C(F)(F)F)c1	5.42	6.41 µM	–
O=C(N/N=C/c1ccc([N+](=O)[O-])s1)c1ccccc1	5.18	25.4 µM	–
O=C(N/N=C/c1ccc([N+](=O)[O-])s1)c1cccc(Cl)c1	5.56	6.78 µM	–
CN(C)c1cccc(C(=O)N/N=C/c2ccc([N+](=O)[O-])o2)c1	5.10	24.2 µM	–
